Assay outcomes from PubChem BioAssay.
Shown is part of a subset that was picked to be rich in hits.
HCT116 bCat-KO: beta-catenin-lacking colon tumor cell growth suppression | HCT116 beta-catenin knockout viability, CellTiter-Glo, 60 h; active compounds read low | viability, % at 10 µM | 140,000 tested, 1.5% active;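 active means viability at or under a set limit, the compound median less 4 SD, cut at about 6% in these data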;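 further: 0% = Hyamine 1622 control at 20 µM and 100% = untreated cell control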
Lung fibro prol: blocks proliferation of human lung fibroblasts; 85,000 tested, 1.1% active; viability, % at 10 µM; LL 47 human lung fibroblast viability, ATP luminescence; active compounds read low;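 active means viability at or below 50% in the single dose screen; inactive means viability above 50%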;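 further: compound exposure lasted 72 h before the ATP readout; 100% = median luminescence of untreated cell-only wells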
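Material: Human LL 47 lung fibroblast cells | Input: 1,150 cells/well | Buffer or medium: IMEM plus 15% FBS | Compound dosing: 0.1% DMSO in all compound wells | Times: Overnight cell rest, 72 h compound treatment at 37 °C | Signal: CellTiter-Glo luminescence measuring cellular ATP | Measure: % viability versus median cells-only luminescence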
H69AR growth 86K: growth inhibitors of human H69AR lung tumor cells | H69AR lung tumor viability, ATP luminescence, 72 h; active compounds read low | viability, % at 10 µM | 85,000 tested, 6% active | AID 598;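 active means viability at or below 40%; inactive means viability above 40%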;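 further: multidrug resistant small cell line overexpressing MRP-1 efflux transporter; 100% = mean luminescence of untreated control wells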
PTEN del growth: growth suppressors of cells with PTEN tumor suppressor deletion; HCT116 PTEN-null viability, CellTiter-Glo, 60 h; active compounds read low; viability, % at 10 µM; 140,000 tested, 1.2% active;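 active means viability at or below a set limit, 4 SD under the median of all tested compounds, cut at about 3.7% in these data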;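 further: PTEN knockout HCT116 line with beta catenin targeted HCT116 as companion control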
HUVEC inhibit: inhibitors of human endothelial cell proliferation; HUVEC proliferation, CellTiter-Glo luminescence, 72 h; active compounds read low; viability, % at 10 µM (by protocol); 86,000 tested, 1.1% active;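 active means viability at or below 30%; inactive means viability above 30%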;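 further: 100% = median luminescence of DMSO-only cell control wells on each plate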
Starred values were filed as active, the others as inactive; . = no result given.

SMILES	HCT116 bCat-KO	Lung fibro prol	H69AR growth 86K	PTEN del growth	HUVEC inhibit
O=C(NS(=O)(=O)Oc1ccc(Cl)cc1)OC[C@@H]1CCCN2CCCC[C@H]12	95	.	.	101	.
O=S(=O)(/C(=C/c1ccc(C(F)(F)F)cc1)c1nc2ccccc2[nH]1)c1ccccc1	1.5*	.	.	1.6*	.
CC(C)Cn1c(N)c(C(=O)CSc2cc(Cl)ccc2Cl)c(=O)n(C)c1=O	31	.	.	39	.
COc1cc(/C=C2\CC/C(=C\c3cc(OC)c(O)c(OC)c3)C2=O)cc(OC)c1O	2.1*	.	.	2.5*	.
O=C(N/N=C/c1ccc(OC(=O)c2ccccc2)c([N+](=O)[O-])c1)c1ccc(O)cc1	100	.	.	98	.
N#Cc1cc2c(nc1SCC(=O)Nc1sc3c(c1C#N)CCC3)CCCC2	97	84	7.2*	93	63
O=C1CN(c2nc(-c3ccccc3)c3cc(Cl)ccc3n2)c2ccccc2N1	51	.	.	49	.
Cc1cccc(N2CCN(CC(=O)NCC3CCCCC3)CC2)c1C	80	103	95	93	102
CC(C)(C)c1ccc(C(=O)NCC(=O)OCC(=O)c2ccc3c(c2)-c2ccccc2C3)cc1	82	.	.	94	.
CC1=CC(=NOC(=O)c2cccc([N+](=O)[O-])c2)C=C(C)C1=O	9	91	74	27	96
CCOc1ccccc1NC(=O)C(=O)/C=C(\O)c1cc(OC)ccc1OC	77	81	8.4*	86	71
O=C(CSc1nc2ncc(Br)cc2[nH]1)Nc1ccc2c(c1)OCO2	84	104	2.5*	95	75
C=CCc1cccc(/C=N/NC(=O)CNc2cccc3ccccc23)c1O	3.2*	.	.	1.8*	.
COc1ccc2nc(NC(=O)CSc3nc4ccccc4o3)sc2c1	99	95	7.1*	103	86
Cc1cc(NC(=O)CSc2nc3c(c(=O)n2-c2ccc(Br)cc2)SCC3)no1	46	49*	20*	9	53
Cc1nc(Nc2nc(CSc3ccc(Cl)cc3)cc(=O)[nH]2)nc2ccccc12	72	.	.	59	.
CC1=C(C(=O)Nc2cccc(C)n2)C(c2ccc3c(c2)OCO3)C2=C(CC(c3ccco3)CC2=O)N1 (stereo unspecified)	87	101	101	74	98
COC(=O)C1CCN(C(=O)COc2ccc(Cl)cc2)CC1	97	95	95	96	100
Cn1cc(Br)c(C(=O)Nc2nccs2)n1	86	.	.	100	.
Cc1ccc(-c2nc3ccc(NS(=O)(=O)c4ccccc4)cc3[nH]2)o1	62	100	104	59	79
Cc1cccc(CC(=O)Nc2cc(C)c3c(=O)oc4ccccc4c3n2)c1	85	87	12*	87	62
FC(F)(F)c1nc2ccccc2c2nc3ccccc3n12	97	.	.	99	.
O=[N+]([O-])c1c(NCCCO)cc(Sc2nc3ccccc3s2)c2nonc12	2.3*	.	.	3.6*	.
CC(=O)Nc1nc(-c2ccc(Cl)cc2)ns1	73	.	.	80	.
Cc1ccc(C(=O)N/N=C/c2ccc([N+](=O)[O-])s2)cc1	1.9*	49*	20*	1.3*	36
SMILES	HCT116 bCat-KO	Lung fibro prol	H69AR growth 86K	PTEN del growth	HUVEC inhibit
O=c1c2ccccc2nc2c3ccccc3c(NCc3ccco3)nn12	68	94	74	66	82
Cc1ccc2[nH]c(=O)c(CN(CCN3CCOCC3)C(=O)Nc3ccc(F)cc3)cc2c1	65	96	39*	62	90
COc1ccc(NS(=O)(=O)c2cc(C)ccc2C)cc1	8	78	13*	11	62
CN1/C(=C\C=Nc2ccc3ccccc3c2)C(C)(C)c2ccccc21	47	.	.	50	.
Cc1ccc(/C=C/C(=O)c2nc3ccccc3[nH]2)cc1	2.5*	.	.	2.7*	.
Cc1cc(C)nc(N/C(=N\S(=O)(=O)Cc2ccccc2)Nc2ccccc2Br)n1	46	.	.	38	.
CCc1ccc2[nH]c(=O)c(CN(Cc3ccccc3)C(=O)Nc3ccccc3OC)cc2c1	45	49*	39*	44	82
CCOc1ccc(C(C(=O)NC2CCCCC2)N(C(=O)Cc2cccs2)c2ccc(-n3cnnn3)c(OC)c2)cc1 (stereo unspecified)	6	.	.	3.3*	.
CCOC(=O)N1CCN(C(=O)C(C)N(c2ccc(Oc3ccccc3)cc2)S(C)(=O)=O)CC1 (stereo unspecified)	49	.	34*	45	111
CC(=O)Nc1ccc2c(c1)CN(c1cc(C)ccc1C)CO2	87	.	.	79	.
CCOC(=O)/C(N=Nc1sc(C(=O)OC)c(C)c1C(=O)OCC)=C(\O)CCl	91	.	.	97	.
Cc1cc(C(=O)O)c2ccccc2n1	118	101	101	93	98
COc1ccc(/C=N/Nc2nnc(-c3ccccc3)c(=O)[nH]2)cc1	4.5*	.	.	2.9*	.
Cc1ccc(NC2OC(CO)C(O)C(O)C2O)cc1 (stereo unspecified)	93	104	89	96	92
COc1ccccc1N1CCN(C(=O)c2oc3cc(C)cc(C)c3c2C)CC1	69	91	23*	64	80
O=c1cc(Nc2ccc3c(c2)OCCO3)[nH]c(=O)n1-c1ccc(Cl)cc1	53	90	8.8*	49	74
CCOC(=O)COC(=O)c1ccc(Oc2cc(C)nc(SC)n2)cc1	85	100	95	102	97
CCN(CC(O)Cn1c2ccccc2c2ccccc21)S(=O)(=O)c1ccc(F)cc1 (stereo unspecified)	75	95	18*	79	81
COc1ccc(C(=O)Nc2nnc(-c3ccco3)s2)cc1	1.6*	97	8.2*	1.8*	55
CCOC(=O)c1c(C2COc3ccccc3O2)csc1NC(=O)c1ccccc1 (stereo unspecified)	0.8*	98	75	0.5*	109
NC(N)=N/N=C/c1ccc(OCc2ccc(Cl)cc2)cc1	1.5*	.	.	1.5*	.
CCN1CCN(Cc2nc3c(c(=O)[nH]c(=O)n3C)n2Cc2ccccc2Cl)CC1	.	91	77	.	93
CCOc1ccc(-c2nc(CSCC(=O)NC3CCCc4ccccc43)c(C)o2)cc1 (stereo unspecified)	92	95	99	83	92
COc1cccc(C2=CC(c3ccc(N(C)C)cc3)n3nnnc3N2)c1 (stereo unspecified)	20	89	15*	23	75
CCN(CC)c1ccc(N=Cc2ccc([N+](=O)[O-])o2)cc1	4.7*	.	.	1.9*	.
CC(=O)OCCCNc1cc(Sc2nc3ccccc3s2)c2nonc2c1[N+](=O)[O-]	3.7*	.	.	4	.
COc1ccc(CC(=O)Nc2ccc3c(c2)OCO3)cc1S(=O)(=O)N1CCOCC1	77	102	81	77	104
Clc1cc(CSc2ccccc2)nc(-c2ccccc2)n1	90	.	.	83	.
CC(=O)OCCCNc1cc(Sc2ccc(C)cc2)c2nonc2c1[N+](=O)[O-]	3.6*	.	.	3.8*	.
